Screening data deposited in PubChem BioAssay by Broad Institute.
E-sel inducer: E-selectin induction on HUVECs; AID 686992; P16581; activation, % at 7.58 µM; HUVEC E-selectin immunofluorescence imaging; normalized: neutral wells 0, TNF-alpha wells 100; hit rate 0.37% among 260,000;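 active means mean E-selectin-positive cell signal at least 10% of the positive control, reached in at least 60% of replicates, without over 20% cell loss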
Target sequence (P16581 whole entry, looked up): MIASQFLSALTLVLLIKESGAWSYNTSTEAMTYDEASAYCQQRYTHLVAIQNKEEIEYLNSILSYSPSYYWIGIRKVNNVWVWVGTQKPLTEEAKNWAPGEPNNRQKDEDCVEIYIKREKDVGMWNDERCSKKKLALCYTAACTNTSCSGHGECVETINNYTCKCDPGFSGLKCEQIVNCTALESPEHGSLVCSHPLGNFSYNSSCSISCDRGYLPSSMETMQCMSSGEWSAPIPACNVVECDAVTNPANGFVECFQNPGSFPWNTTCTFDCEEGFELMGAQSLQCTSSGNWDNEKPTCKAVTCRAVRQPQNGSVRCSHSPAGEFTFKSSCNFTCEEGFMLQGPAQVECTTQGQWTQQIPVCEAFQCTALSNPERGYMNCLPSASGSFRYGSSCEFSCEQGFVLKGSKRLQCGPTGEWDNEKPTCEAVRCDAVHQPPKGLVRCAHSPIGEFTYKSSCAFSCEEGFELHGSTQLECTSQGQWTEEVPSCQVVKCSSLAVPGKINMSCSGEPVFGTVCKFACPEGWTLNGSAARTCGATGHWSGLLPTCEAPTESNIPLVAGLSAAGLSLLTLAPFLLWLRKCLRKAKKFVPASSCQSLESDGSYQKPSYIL
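Read-out basis: % PE-positive cells; Test system: HUVEC primary endothelial cells; Technique: immunofluorescence imaging; Dosing: single-point compound dose.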
EWS-Fli block: blocks EWS/Fli oncoprotein-driven transcription. hit rate 0.67% among 350,000. inhibition, % at 12.6 µM. A673 NR0B1-luciferase reporter, viability-normalised;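 active means mean inhibition of at least 50% after viability correction, with every replicate also passing that limit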;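 further: firefly luciferase signal divided by Alamar Blue viability fluorescence both relative to DMSO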
rRNA inh HTS: inhibits bacterial ribosomal RNA function over humanized ribosomes. E. coli WT GFP vs humanized-ribosome RFP mutants, fluorescence, 24 h; stronger effect = lower value; DMSO median 0, no signal -100. GFP signal change (wild-type ribosome), % (test concentration not listed). hit rate 1.6% among 350,000;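 active means significant combined selectivity score with lowered wild-type GFP, culture density cut under 30%, mutant RFP and density less affected; inactive means any of these conditions unmet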
LGR2 inh: inhibitors of bursicon-induced Drosophila LGR2 receptor cAMP signaling | HEK293 LGR2, CRE-luciferase, bursicon-stimulated, 4 h | inhibition, % at 9.99 µM | hit rate 0.35% among 380,000;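 active means drop in luminescence signal, shown as inhibition above about 50% in the replicate tests, limit read from the data, passing the limit was not always enough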;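 further: agonist challenge used bursicon conditioned medium at about half maximal strength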
DNA binder FP: binds DNA displacing acridine orange. shares compounds with EWS-Fli block. salmon sperm DNA acridine orange fluorescence polarization. AC35, µM (top dose mostly 68 µM), inactives show at the top dose activity change, negative = DNA binding. hit rate 2% among 640. AID 720586;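 active means fitted curve reaches a 35% signal fall AC35 below twice the sample's top valid tested dose, actives reach about 48 µM in these data; inactive means the rest, including activity in the rising direction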;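 further: lower polarization ratio signals compound binding to DNA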
* = called active by the depositor; [ ] = dose if it differs, or a comment. Hits are enriched below; roughly 2.4% of the tested compounds scored in any of these assays.

Screening C[C@H]1CN([C@@H](C)CO)C(=O)Cc2cc(NS(=O)(=O)c3ccc(F)cc3)ccc2O[C@@H]1CN(C)C(=O)Nc1ccc(F)cc1 returned E-sel inducer 0.0, EWS-Fli block -6.1, rRNA inh HTS 0.2 and LGR2 inh 10.9.
Screening O=C(CN1CCCCC1)Nc1nc(-c2ccc(F)c(F)c2)cs1 returned E-sel inducer -0.1, EWS-Fli block -43.3, rRNA inh HTS 5.1 and LGR2 inh -29.7.
Screening COc1ccc(/C=C/c2cccc[n+]2C)c(O)c1 returned EWS-Fli block -10.5, rRNA inh HTS 6.6 and LGR2 inh -5.0.
For COc1ccc(NC(=O)N(C)C[C@H]2Oc3c(NC(=O)C4CCOCC4)cccc3C(=O)N([C@@H](C)CO)C[C@H]2C)cc1 the results were E-sel inducer -0.1, EWS-Fli block 4.1, rRNA inh HTS 4.0 and LGR2 inh 4.2.
COc1cc(C(=O)N(C)CCOc2ccc(C)cc2)ccc1OC1CCN(C(C)=O)CC1 was read as E-sel inducer 0.2 and EWS-Fli block 2.4.
For CC(Oc1cccc(Cl)c1)C(=O)NCCCCc1ccccc1 (stereo not given) the results were EWS-Fli block 87.4*, rRNA inh HTS -46.8, LGR2 inh -19.2 and DNA binder FP 1.0%.
Screening COc1ccc(C2=NNC(=Nc3cc(S(=O)(=O)N(C)C)ccc3C)SC2)c(OC)c1 returned E-sel inducer 3.6, EWS-Fli block 52.3*, rRNA inh HTS 16.4, LGR2 inh -6.0 and DNA binder FP -18.6%.
For O=C(CSc1nnc(-c2ccccc2O)n1Cc1ccccc1)NNC(=O)c1ccccc1O the results were E-sel inducer 0.7 and LGR2 inh 27.2.
For CCCCNC1=CC(=O)C(=O)c2ccccc21 the results were EWS-Fli block 54.4*, rRNA inh HTS 52.0, LGR2 inh 11.1 and DNA binder FP 1.7%.
Screening COc1ccc(NC(=O)N(C)C[C@@H]2Oc3ccc(NC(=O)C4CCCCC4)cc3C(=O)N([C@@H](C)CO)C[C@H]2C)cc1 returned E-sel inducer -0.6, EWS-Fli block -12.0, rRNA inh HTS -0.1 and LGR2 inh -0.3.
COc1cccc(O)c1CN1CCC(C(=O)Nc2ccc(-c3cccc(C)c3)cc2)CC1 was read as EWS-Fli block 57.8*, rRNA inh HTS -23.8, LGR2 inh 4.8 and DNA binder FP 4.5%.
`O=C(O)c1ccc(N/N=C/c2c(F)cccc2Cl)cc1` gave EWS-Fli block 74.6*, rRNA inh HTS 1.9, LGR2 inh 76.3* and DNA binder FP -5.2%.
`O=C(C1CCC1)N1CCCCN2[C@H](CO)[C@@H](c3ccc(C#CC4CCCC4)cc3)[C@H]2C1` gave EWS-Fli block -3.5.
Screening CC(C)(C)[S@](=O)N1Cc2cc(C(=O)N[C@@H]3CCN(Cc4ccccc4)C3)nc(-c3cccc(-c4cncnc4)c3)c2[C@@H]1CCO returned rRNA inh HTS -1.8.
Screening OC[C@H]1[C@@H](c2ccc(-c3ccc(F)cc3)cc2)[C@@H]2CN(Cc3ccncc3)CCCCN12 returned E-sel inducer 0.2, EWS-Fli block 3.9, rRNA inh HTS 0.6 and LGR2 inh -21.8.
CCCCc1c(-c2ccccc2OC)ncn1Cc1ccc(C(C)(C)C)cc1 was read as E-sel inducer -0.3, EWS-Fli block 62.3*, rRNA inh HTS -49.5, LGR2 inh 36.9 and DNA binder FP 5.4%.
`CC(=O)c1cnc2nc(SCc3ccc(Cl)cc3)nn2c1C` gave E-sel inducer 0.3, EWS-Fli block -15.4, rRNA inh HTS -35.5 and LGR2 inh -17.0.
COc1ccccc1NC(=O)N1CCCCN2[C@H](CO)[C@H](c3ccc(-c4cccc(C)c4)cc3)[C@H]2C1 was read as E-sel inducer 1.1, EWS-Fli block 61.4*, rRNA inh HTS -57.1, LGR2 inh 20.9 and DNA binder FP -5.7%.
`Cc1cccc2sc(N(CCN(C)C)C(=O)/C=C/c3cccs3)nc12` gave LGR2 inh 14.7.
For CCOC(=O)C1CCCCN1C(=O)CCc1c(C)nc2cc(-c3ccccc3)nn2c1C (stereo not given) the results were E-sel inducer 3.7, EWS-Fli block 51.2*, rRNA inh HTS 5.1, LGR2 inh -43.7 and DNA binder FP -4.9%.
Screening CNC[C@@H]1Oc2ccc(NC(=O)CCC(F)(F)F)cc2CC(=O)N([C@H](C)CO)C[C@@H]1C returned E-sel inducer -0.1, EWS-Fli block 0.3, rRNA inh HTS 1.2 and LGR2 inh 0.4.
`CCCN1C/C(=C/c2ccc3c(c2)OCO3)C(=O)/C(=C/c2ccc3c(c2)OCO3)C1` gave E-sel inducer 1.2, EWS-Fli block 64.5*, LGR2 inh -14.0 and DNA binder FP -18.8%.
For COc1ccc(NC(=O)N2CCCCN3[C@H](CO)[C@H](c4ccc(C#CCC(C)C)cc4)[C@H]3C2)cc1 the results were E-sel inducer -0.6, EWS-Fli block 72.6*, rRNA inh HTS -58.3, LGR2 inh 2.6 and DNA binder FP -2.2%.
`COC(=O)C[C@H]1C[C@H]2c3cc(NC(=O)Nc4ccc(OC)cc4)ccc3O[C@H]2[C@@H](CO)O1` gave rRNA inh HTS -0.1.
For CC(=O)N1CCN=C1SCc1ccc(Br)cc1 the results were EWS-Fli block 0.7, rRNA inh HTS 0.1 and LGR2 inh -8.3.
C=C1C(=O)[C@@]23[C@H](O)C[C@@H]4C(C)(C)CC[C@H](O)[C@@]4(C)[C@@H]2CC[C@@H]1[C@H]3O was read as E-sel inducer 4.5, EWS-Fli block 59.5*, rRNA inh HTS 12.3, LGR2 inh 59.3* and DNA binder FP -9.4%.
`O=C(C[C@@H]1CC[C@@H]2[C@H](COC[C@@H](O)CN2S(=O)(=O)c2ccc(F)cc2)O1)NCc1ccc(Cl)c(Cl)c1` gave E-sel inducer 0.1, EWS-Fli block 76.3*, rRNA inh HTS -13.6, LGR2 inh 18.7 and DNA binder FP -15.5%.
Screening CCC(=O)Nc1ccc2c(c1)C(=O)N(C)C[C@H](OC)[C@H](C)CN(C(=O)Cc1ccccn1)[C@@H](C)CO2 returned E-sel inducer 0.1, EWS-Fli block 0.0, rRNA inh HTS -0.6 and LGR2 inh 3.3.
COc1ccc2c3c(n(C)c2c1)[C@@H](CO)N(C(=O)C1CCC1)CC31CN(C(=O)Nc2cccc(F)c2)C1 was read as E-sel inducer 1.4, EWS-Fli block 4.9, rRNA inh HTS 1.5 and LGR2 inh 6.0.
